Assay [1] deals with HepG2. The experiment in a line: Cytotoxicity against human HepG2 cell line by MTS assay. It counts as functional, cell-based.
Another assay concerns Mus musculus. The experiment in a line: Reduction in body weight of C3H mouse infected with 10^6 CFU of Mycobacterium tuberculosis H37Rv at 10 mg/kg, po after 20 days. In kind it is functional. More on the design: scale not given: the % may be the effect or the level left. The procedure, abridged: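 Rapid-progression model: C3H mice infected iv with 10^6 CFU M. tuberculosis H37Rv. Oral gavage at 10 mg/kg daily (dose not optimised) started day 7 and ran 10 days. Body weight was monitored from day 0, 6 mice per group. Controls were uninfected, infected untreated, and INH 25 mg/kg.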

Assay [2] relates to Mycobacterium tuberculosis. The experiment in a line: Antimycobacterial activity against Mycobacterium tuberculosis by broth microdilution assay. It counts as functional. In a few lines: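 MIC by broth microdilution against M. tuberculosis. Library mixtures were screened unpurified, and active wells were deconvoluted and re-tested as individual compounds. Purified compounds (≥95%) were tested from 10 mM methanol stocks. INH, rifampicin and EMB were controls.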
A general note: Dilution methods test growth across graded concentrations, often in twofold steps.

Assay [3] deals with Mycobacterium tuberculosis. The experiment in a line: Antimycobacterial activity against recombinant Mycobacterium tuberculosis containing Rv0341 promoter by luciferase assay. In kind it is functional. More on the design: concentration or dose not given beside the values. The procedure, abridged:
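Recombinant M. tuberculosis carrying the Rv0341 promoter fused to firefly luciferase was treated and luminescence read. Activity is given as percent of EMB activity (EMB = 100%). In screening, luminescence above 1.5-fold the untreated background counted as active.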

Assay [4] deals with Mycobacterium tuberculosis. The experiment in a line: Reduction in CFU in C57BL/6 mouse infected with 10^5 CFU of Mycobacterium tuberculosis H37Rv at 10 mg/kg after 20 days. In kind it is functional. The procedure, abridged:
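Low-dose chronic TB mouse model with M. tuberculosis H37Rv. Treatment began 20 days after infection: 10 mg/kg daily by oral gavage, 5 days/week for four weeks. INH 25 mg/kg was the positive control. Organ CFU were compared with infected untreated mice.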

The test system of assay [5] is HepG2. The experiment in a line: Selectivity index, IC50 for human HepG2 cell line/MIC for Mycobacterium tuberculosis. It counts as functional. In a few lines: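 SI = IC50/MIC: HepG2 IC50 from the MTS assay divided by the M. tuberculosis MIC from broth microdilution.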

Here are results for 16 compounds from ChEMBL document CHEMBL1147721, “Identification of new diamine scaffolds with activity against Mycobacterium tuberculosis” (J Med Chem, 2006).

Converted amounts (≈) assume the structure as drawn. The source made the active and inactive calls. The rule behind the calls is not given here.

In the case of `c1ccc(COc2ccc(CN3CCN(Cc4ccccc4)CC3)cc2)cc1`, half-maximal inhibition in the assay on HepG2 [1] (IC50) required 54 µM. For the same compound, the Activity in the assay on Mus musculus is 12%. For the same compound, in assay [2], the minimal inhibitory concentration (MIC) – broadly, the lowest concentration found to suppress growth – was 6.25 µM (≈ 2.33 µg/mL). The outcome in assay [3] was inactive. Moreover, in assay [4], the Log10 cfu worked out at 1. The compound further came in with a Selectivity index in the assay on HepG2 [5] of 9.
In the case of `Fc1ccc(N2CCN(C3CCC4CCCCC4C3)CC2)cc1` (stereo not drawn), in the assay on HepG2 [1], the concentration for half-maximal inhibition (IC50) (usually the point on the concentration scale where inhibition reaches its midpoint) turned out to be 86 µM. In assay [2], this compound came in with an MIC of 12.5 µM (≈ 3.96 µg/mL). For the same compound, the Activity in assay [3] turned out to be 157%. In addition, in the assay with HepG2 [5], the Selectivity index was 7.
In the assay with HepG2 [1], `CCOc1ccccc1CN1CCCN(Cc2ccccc2OCC)CC1` yielded an IC50 of 71 µM. Also, the Activity with Mus musculus is 21%; in assay [3] it was 70%. Further, the MIC in assay [2] came to 1.56 µM (≈ 0.575 µg/mL). Moreover, in the assay with HepG2 [5], the Selectivity index is given as 46.
In the assay on HepG2 [1], `c1ccc(COc2ccc(CN3CCCN(Cc4ccc(OCc5ccccc5)cc4)CC3)cc2)cc1` registered an IC50 of 56 µM. Also, the MIC in assay [2] was determined as 3.13 µM (≈ 1.54 µg/mL). The outcome in assay [3] was inactive. In the assay with HepG2 [5], this compound returned a Selectivity index of 18.
The compound `NNC(=O)c1ccncc1` [ISONIAZID] yielded a Log10 cfu in assay [4] of 3.5.
As to `Clc1ccc(C(c2ccccc2)N2CCN(C3CCC4CCCCC4C3)CC2)cc1` (stereo not drawn), the half-maximal inhibitory concentration (IC50) with HepG2 [1] came to 47 µM. The same compound had an MIC in assay [2] of 6.25 µM (≈ 2.64 µg/mL). Further, the outcome in assay [3] was inactive. Moreover, the Selectivity index with HepG2 [5] is recorded as 8.
The compound `C=C(C)[C@@H]1CC=C(CN2CCN(Cc3ccccc3)CC2)CC1` registered an IC50 in the assay on HepG2 [1] of 60 µM. Moreover, in assay [2], the lowest concentration to inhibit growth (MIC) was 3.13 µM (≈ 0.972 µg/mL). Further, the outcome in assay [3] was inactive. In addition, the Selectivity index with HepG2 [5] is 19.
The compound `C1CCC2CC(N3CCCN(C4CCC5CCCCC5C4)CC3)CCC2C1` (mixture of isomers) showed a half-maximal inhibitory concentration (IC50) in the assay on HepG2 [1] of 54 µM. This compound also registered a minimum inhibitory concentration (MIC) in assay [2] of 1.56 µM. Besides, in assay [3], the Activity worked out at 127%. This compound came in with a Selectivity index with HepG2 [5] of 35.
The compound `C=C(C)[C@@H]1CC=C(CN2CCCN(CC3=CC[C@@H](C(=C)C)CC3)CC2)CC1` gave a concentration for half-maximal inhibition (IC50) in the assay with HepG2 [1] of 81 µM. Further, in assay [2], the minimal inhibitory concentration (MIC) was 6.25 µM (≈ 2.3 µg/mL). In addition, in assay [3], the result was inactive. In the assay with HepG2 [5], this compound yielded a Selectivity index of 13.
For `CC1(C)C2CC=C(CN3CCN(Cc4ccccc4)CC3)C1C2` (stereo not drawn), in that order: 64 µM, 6.25 µM (≈ 1.94 µg/mL), “inactive” and 10.
As to `COc1ccccc1CN1CCCN(Cc2ccccc2OC)CC1`, in assay [2], the MIC came to 6.25 µM (≈ 2.13 µg/mL). In assay [3], the Activity was 138%. Moreover, the Selectivity index with HepG2 [5] worked out at 17.
For the compound `C1CN(C2C3CC4CC(C3)CC2C4)CCN(C2C3CC4CC(C3)CC2C4)C1` (stereo not drawn), the Activity in the assay on Mus musculus turned out to be 12%; in assay [3], 126%. It took 1.56 µM (≈ 0.575 µg/mL) to inhibit growth in assay [2] (MIC). Besides, in assay [4], the Log10 cfu was determined as 0.7. The same compound came in with a Selectivity index in the assay with HepG2 [5] of 84.6.
Turning to `C1CCCC(N2CCCN(C3CCCCCCC3)CC2)CCC1`, the IC50 in the assay on HepG2 [1] was 74 µM. The same compound registered an MIC in assay [2] of 1.56 µM (≈ 0.5 µg/mL). In addition, the Activity in assay [3] is given as 81%. The compound further had a Selectivity index with HepG2 [5] of 47.
`CC1(C)C2CC=C(CN3CCCN(CC4=CCC5CC4C5(C)C)CC3)C1C2` registered a minimal inhibitory concentration (MIC) in assay [2] of 3.13 µM (≈ 1.15 µg/mL). In addition, the Activity in assay [3] was determined as 113%. In the assay with HepG2 [5], this compound gave a Selectivity index of 35.
`Fc1ccccc1N1CCN(C2CCC3CCCCC3C2)CC1` (stereo not drawn) gave a 50% inhibitory concentration (IC50) in the assay with HepG2 [1] of 70 µM. In assay [2], it took 12.5 µM (≈ 3.96 µg/mL) to inhibit growth (MIC). Further, in assay [3], the Activity is 145%. Further, the Selectivity index in the assay with HepG2 [5] is reported as 6.
On the same counts, the results for `COc1ccccc1CN1CCN(C(c2ccccc2)c2ccc(Cl)cc2)CC1` (stereo not drawn) are 65 µM, 6.25 µM (≈ 2.54 µg/mL), “inactive” and 10.
